# OX1R antag-1: blocks the human orexin 1 receptor; 1.8% of 330,000 active; OX1R-expressing cells, FRET antagonist read-out; inhibition, % at 6.6 µM; in the data active = inhibition mostly above about 38%, no sharp cut-off; inactive = mostly below about 40%;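 also: 0% = agonist challenge alone and 100% = reference antagonist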
# Target sequence (O43613 whole entry, looked up): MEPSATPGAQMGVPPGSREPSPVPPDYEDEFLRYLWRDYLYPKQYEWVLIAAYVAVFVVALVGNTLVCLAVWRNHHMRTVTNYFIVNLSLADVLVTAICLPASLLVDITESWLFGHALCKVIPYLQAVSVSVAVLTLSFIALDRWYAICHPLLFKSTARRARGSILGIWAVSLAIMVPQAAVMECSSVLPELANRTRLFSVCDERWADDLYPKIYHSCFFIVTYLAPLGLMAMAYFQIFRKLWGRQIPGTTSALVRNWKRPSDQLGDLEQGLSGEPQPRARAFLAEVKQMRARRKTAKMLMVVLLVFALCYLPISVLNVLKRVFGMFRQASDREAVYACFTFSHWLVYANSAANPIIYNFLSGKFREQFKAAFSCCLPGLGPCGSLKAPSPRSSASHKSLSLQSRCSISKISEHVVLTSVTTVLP
# GalR3 antagonist: antagonists of human GalR3; O60755; HEK293 GalR3-CNG cAMP membrane potential fluorescence; galR3 body fused to GalR1 C-terminus; inhibition, % at 3 µM; 0.44% of 360,000 active;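 active = inhibition above the screen-wide average plus 3 SD, cut at about 13% in these data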;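 also: forskolin and galanin both at EC90 stimulate the cells; cAMP rise reported by CNG channel membrane potential dye signal; 0% = forskolin plus galanin with DMSO and 100% = forskolin alone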
# Target sequence (O60755 1-299 limits assumed): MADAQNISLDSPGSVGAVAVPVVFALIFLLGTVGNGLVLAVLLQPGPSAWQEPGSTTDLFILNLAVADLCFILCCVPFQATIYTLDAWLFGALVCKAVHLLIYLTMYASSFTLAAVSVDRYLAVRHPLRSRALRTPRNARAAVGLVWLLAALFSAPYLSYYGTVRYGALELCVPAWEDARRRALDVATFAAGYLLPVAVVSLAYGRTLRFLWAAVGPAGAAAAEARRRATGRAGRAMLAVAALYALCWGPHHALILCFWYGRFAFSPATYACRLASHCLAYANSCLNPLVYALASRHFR
# OX1R antag-2: antagonists of human orexin 1 receptor. O43613. CHO/OX1R cells, Fluo-8 calcium fluorescence, orexin A. inhibition, % at 5 µM. 0.43% of 330,000 active. AID 434989;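 active = inhibition above its plate's threshold, mean inhibition of all tested compounds on the plate plus 3 SD, cut at about 37% in these data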;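 also: 0% = orexin A challenge wells and 100% = SB-334867-A antagonist wells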
# CHO parental Ca: counter-screen: ATP calcium response change in parental CHO cells. inhibition, % at 5.6 µM. parental CHO-K1, ATP-induced calcium, Fluo-8 fluorescence. AID 463079. 0.63% of 330,000 active;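 active = inhibition above that plate's mean sample inhibition plus 3 SD, cut at about 26% in these data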;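 also: 0% = ATP-challenged DMSO wells and 100% = DMSO wells without ATP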
#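 Test system: untransfected parental CHO cell line. Compound: one dose, 5.6 µM nominal. Detection: intracellular calcium via Fluo-8 no-wash fluorescent dye. Measure: % inhibition. Benchmarks: ATP-challenged DMSO wells low, unchallenged DMSO wells high.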
# TAAR1 ag: agonists of human TAAR1; Q96RJ0; CHO RD-HGA16 TAAR1, Fluo-8 calcium fluorescence; vehicle wells 0%, saturating PEA agonist 100%; activation, % at 3 µM; 0.99% of 360,000 active;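 active = activation above the mean activation of all test compounds in the run plus 3 SD, cut at about 38% in these data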
#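 System: CHO-derived RD-HGA16 cells with stable Gα16 and human TAAR1. Times: 17-24 h plating, Fluo-8 75 min 37 °C, 30 min RT. Measured by: calcium-sensitive Fluo-8 signal, excitation 470-495, emission 515-575 nm. Read-out basis: % activation relative to PEA EC100 response. Control set: DMSO and PEA EC100. Repeats: no replicates (n 1).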
# TAAR1 antagonist: human TAAR1 antagonism | inhibition, % at 3 µM | 1.5% of 360,000 active | Q96RJ0 | CHO RD-HGA16 TAAR1, Fluo-8 calcium fluorescence, antagonist | AID 624466;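 active = inhibition above a per-plate cutoff, the mean inhibition of test compounds on that plate plus 3 SD, cut at about 49% in these data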;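 also: 0% = DMSO plus EC80 beta-PEA response and 100% = DMSO alone without agonist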
#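 Assay system: RD-HGA16 CHO cells with stable hTAAR1 and Gα16 / Reagent: EC80 β-phenethylamine stimulus / Doses: 3 µM, single point / Timing: dye loading 75 min at 37 °C, then 30 min room temperature / Measured by: Fluo-8 intracellular calcium dye fluorescence, real-time kinetic reads / Controls: vehicle wells and EC80 agonist wells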
# nonsel antag count: nonselective antagonist in TAAR1 antagonist counter-screen | shares compounds with TAAR1 antagonist | counterscreen cell line, calcium fluorescence, antagonist mode | inhibition, % at 3 µM | 77% of 2,400 active; in the data active = inhibition above about 22%;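 also: CHO-Ga16 host cells stimulated with ATP at an EC80 level; 0% = agonist EC80 plus vehicle and 100% = vehicle without agonist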
# TAAR1 antag conf: confirmation of human TAAR1 antagonists; shares compounds with TAAR1 antagonist; TAAR1-expressing cells, fluorescence antagonist read-out; inhibition, % at 3 µM; 40% of 2,400 active; in the data active = inhibition above about 49%;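 also: CHO-Ga16 host cells challenged with agonist PEA near its EC80; 0% = agonist at EC80 plus vehicle and 100% = vehicle with no agonist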
# Ga16 nonsel ag: counter-screen for TAAR1 antagonists: nonselective Ga16 agonists | Ga16-expressing cells, calcium fluorescence, agonist counterscreen | 18% of 2,400 active | activation, % at 3 µM | shares compounds with TAAR1 antagonist; in the data active = activation above about 12%;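 also: 0% = vehicle wells and 100% = saturating stimulus response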
# TAAR1 ag counter: activates human TAAR1 in antagonist counter-screen. shares compounds with TAAR1 antagonist. hTAAR1 cell line, fluorescence activation, agonist mode. activation, % at 3 µM. 2% of 2,400 active; in the data active = activation above about 37%;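 also: CHO cells stably expressing TAAR1 with calcium dye readout; 0% = DMSO vehicle and 100% = full agonist response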
# Active calls of the source: *; x = no result given. A selection: hits, their analogues and other compounds. The true share with any hit is near 4.3%.
SMILES,OX1R antag-1,GalR3 antagonist,OX1R antag-2,CHO parental Ca,TAAR1 ag,TAAR1 antagonist,nonsel antag count,TAAR1 antag conf,Ga16 nonsel ag,TAAR1 ag counter
CCc1ccc(C(=O)CCC(=O)Nc2cccc(S(=O)(=O)N3CCCCC3)c2)cc1,x,-4,x,x,0,-15,x,x,x,x
O=C1c2ccccc2C(c2nnnn2Cc2ccccc2)N1CCc1ccc(O)cc1 (stereo not drawn),x,1,x,x,14,67*,28*,53*,9,12
O=C1c2ccccc2C(c2nnnn2Cc2ccccc2)N1CCc1ccccc1F (stereo not drawn),x,-4,x,x,16,68*,29*,51*,9,9
Cc1ccc2nc3ccc(N4CCCCCCC4)nn3c(=O)c2c1,56,-5,-26,-10,2,15,x,x,x,x
CC(=O)N(c1ccccc1)C1CCCC1,18,-7,-4,-3,3,-10,x,x,x,x
O=C(NCCCc1ccccc1)c1ccc([N+](=O)[O-])cc1Cl,14,-4,-8,-5,8,6,x,x,x,x
COc1ccc(NC(=O)c2cc(-c3ccc(F)cc3OC)n[nH]2)c(OC)c1,x,5,x,x,10,66*,32*,48,6,4
NC(=O)c1cccc(Nc2nc(C(N)Cc3ccc(C(F)(F)F)cc3)cs2)n1 (stereo not drawn),x,-4,x,x,12,-17,x,x,x,x
CC(=O)Nc1ccc(NC(=O)C(C)OC(=O)c2cccs2)cc1 (stereo not drawn),5,-2,-3,-4,-2,-6,x,x,x,x
CCC(=O)NC(=S)NNC(=O)c1ccc(OC)cc1,7,-10,-6,1,3,11,x,x,x,x
COc1cccc(-c2ncn(CCc3ccccc3OC)c2CC(C)C)c1,x,-8,x,x,11,62*,39*,49*,8,38*
CC(C)(C)c1ccc(C#C[C@@H]2C=C[C@@H](O)[C@@H](COC(=O)Nc3ccccc3)O2)cc1,x,0,x,x,5,14,x,x,x,x
Cc1ccc(C2c3[nH]c4ccccc4c3C[C@H]3C(=O)N(c4ccccc4C(=O)NCCCN4CCOCC4)C(=O)N23)cc1 (stereo partly drawn),4,0,-26,-16,10,53*,26*,32,5,5
O=C(O)Cn1c(=O)c2c3c(sc2n(Cc2ccccc2F)c1=O)CCCC3,19,-9,-1,-9,3,56*,5,38,3,7
O=C(OCC(=O)N(Cc1ccccc1)Cc1ccccc1)c1cccc(O)c1,6,3,-17,-12,7,63*,26*,40,2,2
COCCSc1nnc(NC(=O)COc2ccc3c(c2)OCO3)s1,9,-6,1,-14,3,-19,x,x,x,x
Cc1cccn2c(=O)c3cc(C#N)c(=NC(=O)c4ccncc4)n(CCCOC(C)C)c3nc12,47,-1,-16,-10,1,-7,x,x,x,x
COCCCN1C(=O)C(=O)/C(=C(/O)c2ccc(S(=O)(=O)N3CCCCC3)cc2)C1c1ccc(O)cc1 (stereo not drawn),8,-5,0,5,0,7,x,x,x,x
Cc1cc2nc(-c3cccc(Cl)c3)c(CC(C)(C)C)n2c(C)c1Br,x,-6,x,x,0,-33,x,x,x,x
Cc1ccccc1NS(=O)(=O)c1ccc(C(=O)N2CCN(c3ccccc3O)CC2)cc1,12,-2,1,-5,19,75*,28*,41,12*,7
Cc1nc2ccc(C(=O)N3CCN(Cc4ccccc4)CC3)cc2[nH]1,8,-2,-1,-8,0,6,x,x,x,x
CCOC(=O)c1c(C)[nH]c(C)c1C(=O)COC(=O)/C=C/c1ccc(OC(F)F)cc1,21,-2,-12,-12,6,52*,34*,40,7,2
Cc1cc2c(cc1S(=O)(=O)N(C)Cc1ccccc1)n(C)c(=O)c(=O)n2C,14,2,10,-7,-1,-38,x,x,x,x
O=C(CN1C(=O)C2CC=CCC2C1=O)Nc1nc(-c2ccc(F)c(F)c2)cs1 (stereo not drawn),5,-7,17,-6,27,73*,31*,55*,14*,19
COc1ccc(CCN2C(=O)C=CC2=O)cc1OC,x,-4,x,x,17,17,x,x,x,x
SMILES,OX1R antag-1,GalR3 antagonist,OX1R antag-2,CHO parental Ca,TAAR1 ag,TAAR1 antagonist,nonsel antag count,TAAR1 antag conf,Ga16 nonsel ag,TAAR1 ag counter
COc1ccccc1N(C)S(=O)(=O)c1ccc(C(=O)Nc2cccc(Br)c2)cc1,20,-6,24,8,6,70*,36*,38,7,2
CC(Oc1cccc(Br)c1)C(=O)NNC(=O)CCS(=O)(=O)c1ccccc1 (stereo not drawn),3,9,-12,-14,1,-3,x,x,x,x
Cc1ccc(C(=O)NC(=S)N2CCN(C)CC2)cc1Br,x,-4,x,x,0,-8,x,x,x,x
C=CCn1c(-c2cccc([N+](=O)[O-])c2)n[nH]c1=S,46,-6,-3,-2,0,1,x,x,x,x
Cc1cc(C)n(CCCNC(=O)c2ccc(C)o2)n1,2,-2,-4,-11,10,13,x,x,x,x
CCOc1ccc(NC(=O)CCC(=O)N2CCSc3ccccc32)cc1,16,3,-3,-15,10,62*,25*,35,7,5
COc1ccc(C2=NOC(Cn3nc(C(=O)NCc4ccccc4OC)cc3-c3ccccc3)C2)cc1 (stereo not drawn),45,-2,-12,6,16,68*,33*,53*,10,6
CN(CCc1ccccn1)C(=O)[C@@H](Cc1ccccc1)NC(=O)[C@H]1O[C@@H](n2ccc(=O)[nH]c2=O)[C@H](O)[C@@H]1O,x,-4,x,x,1,9,x,x,x,x
COC(=O)C1(C)CCCC2(C)C3CCC(C(C)C)C(CO)C3C(CO)CC12 (stereo not drawn),x,-7,x,x,25,82*,32*,55*,14*,20
O=C(N/N=C/C=C/c1ccccc1[N+](=O)[O-])c1cc(-c2cccnc2)nc2ccccc12,31,-1,-11,-5,11,59*,33*,43,4,-1
